Converted amounts (≈) assume the structure as drawn.
Tests used:
[1] = target: Signal peptidase I (Escherichia coli K-12) (UniProt P00803); assay: (§1) Inhibition of full length Escherichia coli His6-tagged LepB expressed in Escherichia coli C43(DE3) assessed as residual activity at 0.241406 uM using dabcyl-VEVGGTATAGAFSRPGLE-(EDANS) as substrate preincubated for 10 mins followed by substrate addition measured for 2 hrs by FRET assay relative to control
Outline: (§2)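 Enzyme came from the membrane fraction, extracted with 1% reduced Triton X-100 and purified by metal-chelation chromatography in 0.5% detergent. FRET pair was dabcyl acceptor and EDANS donor. EcLepB (final about 50 nM) was pre-incubated with compound 10 min at 22 °C. Reaction was then run with 8 µM substrate, following the linear fluorescence increase at 22 °C for 2 h.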

[2] = target: T1, Signal peptidase I (Escherichia coli K-12, UniProt P00803); assay: Inhibition of full length Escherichia coli His6-tagged LepB expressed in Escherichia coli C43(DE3) using dabcyl-VEVGGTATAGAFSRPGLE-(EDANS) as substrate preincubated for 10 mins followed by substrate addition measured after […] by FRET assay
T1 sequence (P00803 whole entry): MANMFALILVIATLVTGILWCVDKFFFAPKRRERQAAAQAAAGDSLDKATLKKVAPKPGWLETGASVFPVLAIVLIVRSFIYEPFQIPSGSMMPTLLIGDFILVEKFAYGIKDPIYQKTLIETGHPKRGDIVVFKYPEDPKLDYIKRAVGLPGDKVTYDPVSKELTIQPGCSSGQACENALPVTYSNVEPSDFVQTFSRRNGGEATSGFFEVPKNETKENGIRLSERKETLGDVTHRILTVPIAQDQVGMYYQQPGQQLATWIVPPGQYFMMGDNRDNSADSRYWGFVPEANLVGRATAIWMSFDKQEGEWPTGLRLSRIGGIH

[3] = tested on: Pseudomonas aeruginosa; assay: Antibacterial activity against wild type Pseudomonas aeruginosa PAO1 after 16 to 20 hrs by broth microdilution assay; assay type: functional
Outline: (§3)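 MIC by broth microdilution in cation-adjusted Mueller-Hinton II medium, following EUCAST and CLSI guidelines; panel of Gram-negative strains plus S. aureus ATCC 29213.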

[4] = target: T1, Signal peptidase I; assay: Inhibition of full length Escherichia coli His6-tagged LepB expressed in Escherichia coli C43(DE3) using dabcyl-VEVGGTATAGAFSRPGLE-(EDANS) as substrate preincubated for 10 mins followed by substrate addition measured for 2 hrs by FRET assay
Outline: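 Enzyme extracted from the membrane fraction with 1% reduced Triton X-100 and purified by metal-chelation chromatography in 0.5% detergent. Enzyme (final ~50 nM) was pre-incubated with compound for 10 min at 22 °C. The linear rise in EDANS donor fluorescence (dabcyl acceptor) was then followed at 22 °C for 2 h. IC50 came from non-linear regression of sigmoidal rate-versus-concentration curves.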

[5] = target: Signal peptidase I (Escherichia coli K-12) (UniProt P00803); assay: as §1, with “0.4882812” for “0.241406”; outline: as §2
[6] = tested on: Pseudomonas aeruginosa; assay: Antibacterial activity against wild type Pseudomonas aeruginosa PAO750 harboring efflux defective mutant after 16 to 20 hrs by broth microdilution assay; assay type: functional
Outline: (§4)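 Broth microdilution MIC in cation-adjusted Mueller-Hinton II medium, following EUCAST and CLSI guidelines; tested on a panel of Gram-negative strains plus S. aureus ATCC 29213 (wild-type).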

[7] = tested on: Escherichia coli; assay: Antibacterial activity against wild type Escherichia coli ATCC 25922 after 16 to 20 hrs by broth microdilution assay; assay type: functional; outline: as §3
[8] = target: Signal peptidase I (Escherichia coli K-12) (UniProt P00803); assay: as §1, with “1.953125” for “0.241406”; outline: as §2
[9] = target: Signal peptidase I (Escherichia coli K-12) (UniProt P00803); assay: as §1, with “62.5” for “0.241406”; outline: as §2
[10] = target: Signal peptidase I (Escherichia coli K-12) (UniProt P00803); assay: as §1, with “7.8125” for “0.241406”; outline: as §2
[11] = target: Signal peptidase I (Escherichia coli K-12) (UniProt P00803); assay: as §1, with “1000” for “0.241406”; outline: as §2
[12] = target: Signal peptidase I (Escherichia coli K-12) (UniProt P00803); assay: Inhibition of full length Escherichia coli His6-tagged LepB expressed in Escherichia coli C43(DE3) assessed as residual activity at 500 uM using dabcyl-VEVGGTATAGAFSRPGLE-(EDANS) as substrate preincubated for 10 mins followed by substrate addition measured for 2 hrs by FRET assay relative to control; outline: as §2
[13] = target: Signal peptidase I (Escherichia coli K-12) (UniProt P00803); assay: as §1, with “0.9765625” for “0.241406”; outline: as §2
[14] = target: Signal peptidase I (Escherichia coli K-12) (UniProt P00803); assay: Inhibition of full length Escherichia coli His6-tagged LepB expressed in Escherichia coli C43(DE3) at 100 uM using dabcyl-VEVGGTATAGAFSRPGLE-(EDANS) as substrate preincubated for 10 mins followed by substrate addition measured for 2 hrs by FRET assay relative to control; outline: as §2
[15] = target: Signal peptidase I (Escherichia coli K-12) (UniProt P00803); assay: as §1, with “31.25” for “0.241406”; outline: as §2
[16] = tested on: Escherichia coli; assay: Antibacterial activity against Escherichia coli D22 harboring lpxC mutant after 16 to 20 hrs by broth microdilution assay; assay type: functional; outline: as §4
[17] = target: Signal peptidase I (Escherichia coli K-12) (UniProt P00803); assay: Inhibition of full length Escherichia coli His6-tagged LepB expressed in Escherichia coli C43(DE3) assessed as residual activity at 250 uM using dabcyl-VEVGGTATAGAFSRPGLE-(EDANS) as substrate preincubated for 10 mins followed by substrate addition measured for 2 hrs by FRET assay relative to control; outline: as §2
[18] = target: Signal peptidase I (Escherichia coli K-12) (UniProt P00803); assay: Inhibition of full length Escherichia coli His6-tagged LepB expressed in Escherichia coli C43(DE3) assessed as residual activity at 125 uM using dabcyl-VEVGGTATAGAFSRPGLE-(EDANS) as substrate preincubated for 10 mins followed by substrate addition measured for 2 hrs by FRET assay relative to control; outline: as §2
[19] = tested on: Acinetobacter baumannii; assay: Antibacterial activity against wild type Acinetobacter baumannii ATCC 19606 after 16 to 20 hrs by broth microdilution assay; assay type: functional; outline: as §3
[20] = tested on: Escherichia coli; assay: Antibacterial activity against Escherichia coli CH3130 harboring tolC deletion mutant after 16 to 20 hrs by broth microdilution assay; assay type: functional; outline: as §4
[21] = tested on: Staphylococcus aureus; assay: Antibacterial activity against wild type Staphylococcus aureus ATCC 29213 after 16 to 20 hrs by broth microdilution assay; assay type: functional; outline: as §3
[22] = target: Signal peptidase I (Escherichia coli K-12) (UniProt P00803); assay: as §1, with “15.625” for “0.241406”; outline: as §2
[23] = tested on: Klebsiella pneumoniae; assay: Antibacterial activity against wild type Klebsiella pneumoniae […] after 16 to 20 hrs by broth microdilution assay; assay type: functional; outline: as §3
[24] = target: Signal peptidase I (Escherichia coli K-12) (UniProt P00803); assay: as §1, with “3.90625” for “0.241406”; outline: as §2
[25] = target: Signal peptidase I (Escherichia coli K-12) (UniProt P00803); assay: as §1, with “0.1220703” for “0.241406”; outline: as §2

Sequence of Signal peptidase I (Escherichia coli K-12) (P00803 whole entry): as above

CCCCCCCCCC(=O)N1CCC[C@H]1C(=O)N[C@H](C(=O)N[C@@H](C)C(=O)N[C@@H](CC(N)=O)C(=O)N[C@@H](C)C=O)[C@H](C)O
Activity [1]: 72.6%
IC50 [2]: 6.5 µM
MIC [3]: > 128 µg/mL
IC50 [4]: 1200 nM
Activity [5]: 64.5%
MIC [6]: 128 µg/mL (≈ 210 µM)
MIC [7]: > 128 µg/mL
Activity [8]: 43.6%
Activity [9]: -0.871%
Activity [10]: 20.9%
Activity [11]: -5.5%
Activity [12]: -4.44%
Activity [13]: 48.7%
inhibition [14]: 100%
Activity [15]: 6.54%
MIC [16]: > 128 µg/mL
Activity [17]: -6.1%
Activity [18]: -3.34%
MIC [19]: > 128 µg/mL
MIC [20]: > 128 µg/mL
MIC [21]: > 128 µg/mL
Activity [22]: 13%
MIC [23]: > 128 µg/mL
Activity [24]: 34.7%
Activity [25]: 77.4%
